Activity calls are given as the source filed them. No cut-off for these calls is given here.
Experiments:
[1] = target: T1, Neutrophil elastase (Homo sapiens) (UniProt P08246); test: Compound was evaluated for the inhibitory activity against human Leukocyte elastase; Inactive
T1 sequence (whole entry): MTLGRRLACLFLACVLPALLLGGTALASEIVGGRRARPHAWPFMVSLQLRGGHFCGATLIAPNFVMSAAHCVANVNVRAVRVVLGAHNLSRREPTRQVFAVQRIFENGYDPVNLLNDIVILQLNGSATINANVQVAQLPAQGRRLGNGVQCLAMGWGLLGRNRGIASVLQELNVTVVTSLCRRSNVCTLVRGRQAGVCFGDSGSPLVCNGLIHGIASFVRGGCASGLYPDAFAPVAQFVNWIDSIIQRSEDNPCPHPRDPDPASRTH
Outline: (§1)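 Human leukocyte elastase (enzyme stock 3.4 × 10⁻⁵ M in pH 5.5 acetate) incubated at 25 °C with inhibitor (DMSO stock 3.4 × 10⁻⁴ M) in Tris buffer pH 7.2. The inhibitor:enzyme ratio was 10–50. Aliquots taken over time were added to MeOSuc-Ala-Ala-Pro-Val-pNA (stock 3.15 × 10⁻² M). Residual activity was read at 410 nm for 2 min after 30 s, against a DMSO control.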

[2] = target: T1, Neutrophil elastase (Homo sapiens); test: Inhibitory activity against human Leukocyte elastase; outline: as §1
[3] = target: T1, Neutrophil elastase (Homo sapiens); test: Inhibitory activity against human Leukocyte elastase; inactive (at 243-fold excess of inhibitor over enzyme)

| K obs / 1 [2] | further results | Compound |
| --- | --- | --- |
| – | K obs / 1 [1]: inactive | O=C(Nc1cccc(C(F)(F)F)c1)n1ccnc1 |
| 483 M⁻¹ s⁻¹ | – | O=C(NCCc1cccc(C(F)(F)F)c1)n1ccnc1 |
| 35 M⁻¹ s⁻¹ | – | O=C(NCCc1ccccc1)n1ccnc1 |
| – | K obs / 1 [1]: inactive | O=C(NCc1cccc(F)c1)n1ccnc1 |
| 550 M⁻¹ s⁻¹ | – | COC(=O)C(Cc1ccccc1)NC(=O)S(=O)(=O)O (racemic) |
| 6640 M⁻¹ s⁻¹ | – | COC(=O)C(Cc1ccccc1)NC(=O)ON1C(=O)CCC1=O (centres undefined) |
| – | K obs / 1 [3]: inactive | O=C(Nc1cccc(F)c1)S(=O)(=O)O |
| – | K obs / 1 [3]: inactive | O=C(NCc1cccc(F)c1)S(=O)(=O)O |
| – | K obs / 1 [3]: inactive | O=C(Nc1ccccc1C(F)(F)F)S(=O)(=O)O |
| – | K obs / 1 [1]: inactive | O=C(Nc1ccccc1C(F)(F)F)n1ccnc1 |
| 18 M⁻¹ s⁻¹ | – | O=C(NCCc1cccc(F)c1)S(=O)(=O)O |
| – | K obs / 1 [3]: inactive | O=C(Nc1cccc(Cl)c1)S(=O)(=O)O |
| 57 M⁻¹ s⁻¹ | – | COC(=O)C(Cc1cccc(F)c1)NC(=O)S(=O)(=O)O (racemic) |
| 2330 M⁻¹ s⁻¹ | – | COC(=O)C(Cc1ccccc1)NC(=O)n1ccccc1=O (centres undefined) |
| 2070 M⁻¹ s⁻¹ | – | COC(=O)C(Cc1ccccc1)NC(=O)n1ccnc1 (centres undefined) |
| 317 M⁻¹ s⁻¹ | – | O=C(Nc1cn(-c2cccc(F)c2)cn1)n1ccccc1=O |
| 11700 M⁻¹ s⁻¹ | – | O=C(Nc1cn(-c2cccc(C(F)(F)F)c2)cn1)n1ccccc1=O |

| K obs / 1 [2] | further results | Compound |
| --- | --- | --- |
| 927 M⁻¹ s⁻¹ | – | O=C(Nc1cn(-c2ccccc2)cn1)ON1C(=O)CCC1=O |
| – | K obs / 1 [1]: inactive | O=C(NCc1ccc(C(F)(F)F)cc1)n1ccnc1 |
| 500 M⁻¹ s⁻¹ | – | O=C(Nc1cn(-c2ccccc2)cn1)n1ccccc1=O |
| 1100 M⁻¹ s⁻¹ | – | COC(=O)C(Cc1cccc(C(F)(F)F)c1)NC(=O)n1ccnc1 (centres undefined) |
| – | K obs / 1 [3]: inactive | O=C(Nc1ccc(Cl)cc1)S(=O)(=O)O |
| – | K obs / 1 [3]: inactive | O=C(Nc1cccc(C(F)(F)F)c1)S(=O)(=O)O |
| – | K obs / 1 [1]: inactive | O=C(NCc1cccc(C(F)(F)F)c1)n1ccnc1 |
| 318 M⁻¹ s⁻¹ | – | COC(=O)C(Cc1cccc(F)c1)NC(=O)n1ccnc1 (centres undefined) |
| 4 M⁻¹ s⁻¹ | – | O=C(NCCc1ccccc1)S(=O)(=O)O |
| – | K obs / 1 [3]: inactive | O=C(Nc1ccc(C(F)(F)F)cc1)S(=O)(=O)O |
| 13500 M⁻¹ s⁻¹ | – | O=C(Nc1cn(-c2cccc(C(F)(F)F)c2)cn1)ON1C(=O)CCC1=O |
| – | K obs / 1 [3]: inactive | O=C(Nc1ccccc1)S(=O)(=O)O |
| 823 M⁻¹ s⁻¹ | – | O=C(Nc1cn(-c2cccc(F)c2)cn1)ON1C(=O)CCC1=O |
| – | K obs / 1 [1]: inactive | O=C(Nc1cccc(F)c1)n1ccnc1 |
| 13 M⁻¹ s⁻¹ | – | COC(=O)C(Cc1cccc(C(F)(F)F)c1)NC(=O)S(=O)(=O)O (racemic) |
| 38 M⁻¹ s⁻¹ | – | O=C(NCCc1cccc(F)c1)n1ccnc1 |
| – | K obs / 1 [3]: inactive | O=C(NCc1cccc(C(F)(F)F)c1)S(=O)(=O)O |
